Numbered stars: 1 amine (or outer) side, 2 acyl side, 3 side chain; on linkers, the order of the positions; unused ones are H or OH. Bridge positions count the residues as written; N and C are the ends. Square brackets hold non-standard residues; d marks the D form. Peptide text beside a SMILES is read from it. * marks the point of attachment. Orn(4R-OH,5R-OCH2CH2NMe3+) = C[N+](C)(C)CCO[C@@H](N[*:3])[C@H](O)C[C@H](N[*:1])C(=O)[*:2]; pTerphenylCO(4''-OnC5H11) = CCCCCOc1ccc(-c2ccc(-c3ccc(C(=O)*)cc3)cc2)cc1; hTyr(3S-OH,4S-OH) = N[C@H](C(=O)O)[C@H](O)[C@@H](O)c1ccc(O)cc1; Pro(3S-OH,4S-Me) = C[C@H]1CN[C@H](C(=O)O)[C@H]1O; Hyp = O=C(O)[C@@H]1C[C@@H](O)CN1
Assays:
[1] = Safety: treatment-emergent adverse events; type: in vivo, patients (adults); settings: safety population
Method in brief: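 Post-hoc pooled data from two randomised, double-blind, double-dummy trials. The safety population was adults in the ICU at randomisation who received ≥1 dose. Dosing was IV test compound weekly (400 mg Day 1, 200 mg Day 8, optional later 200 mg) or IV comparator echinocandin daily (70 mg Day 1, then 50 mg/day). TEAEs ran from dosing to follow-up, coded MedDRA 23.0, graded mild/moderate/severe, and summarised descriptively.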

[2] = cited from earlier work
[3] = ICU at randomisation, n=46 rezafungin, n=67 caspofungin
[4] = ICU at randomisation, number of events per severity

CCCCCOc1ccc(-c2ccc(-c3ccc(C(=O)N[C@H]4C[C@@H](O)[C@@H](OCC[N+](C)(C)C)NC(=O)[C@@H]5[C@@H](O)[C@@H](C)CN5C(=O)[C@H]([C@@H](C)O)NC(=O)[C@H]([C@H](O)[C@@H](O)c5ccc(O)cc5)NC(=O)[C@@H]5C[C@@H](O)CN5C(=O)[C@H]([C@@H](C)O)NC4=O)cc3)cc2)cc1 [Rezafungin] ({pTerphenylCO(4''-OnC5H11)}-[Orn(4R-OH,5R-OCH2CH2NMe3+)]T[Hyp][hTyr(3S-OH,4S-OH)]T[Pro(3S-OH,4S-Me)]; lactam 1-C)
TEAE: Abdominal abscess, patients [1, 3]: 1 (2.2) n (%) | TEAE: Abdominal pain, patients [1, 3]: 4 (8.7) n (%) | TEAE: Acidosis, patients [1, 3]: 1 (2.2) n (%) | TEAE: Acute kidney injury, patients [1, 3]: 1 (2.2) n (%) | TEAE: Anaemia, patients [1, 3]: 7 (15.2) n (%) | TEAE: Atrial fibrillation, patients [1, 3]: 3 (6.5) n (%) | TEAE: Bradycardia, patients [1, 3]: 1 (2.2) n (%) | TEAE: Constipation, patients [1, 3]: 2 (4.3) n (%) | TEAE: Decubitus ulcer, patients [1, 3]: 3 (6.5) n (%) | TEAE: Deep vein thrombosis, patients [1, 3]: 1 (2.2) n (%) | TEAE: Diarrhoea, patients [1, 3]: 7 (15.2) n (%) | TEAE: Dyspnoea, patients [1, 3]: 0 (0) n (%) | TEAE: Fluid overload, patients [1, 3]: 4 (8.7) n (%) | TEAE: Hyperkalaemia, patients [1, 3]: 2 (4.3) n (%) | TEAE: Hypertension, patients [1, 3]: 3 (6.5) n (%) | TEAE: Hypokalaemia, patients [1, 3]: 4 (8.7) n (%) | TEAE: Hypotension, patients [1, 3]: 3 (6.5) n (%) | TEAE: Insomnia, patients [1, 3]: 4 (8.7) n (%) | TEAE: Multiple organ dysfunction syndrome, patients [1, 3]: 3 (6.5) n (%) | TEAE: Nausea, patients [1, 3]: 4 (8.7) n (%) | TEAE: Peripheral oedema, patients [1, 3]: 3 (6.5) n (%) | TEAE: Pleural effusion, patients [1, 3]: 0 (0) n (%) | TEAE: Pneumonia, patients [1, 3]: 3 (6.5) n (%) | TEAE: Pneumothorax, patients [1, 3]: 0 (0) n (%) | TEAE: Pyrexia, patients [1, 3]: 2 (4.3) n (%) | TEAE: Respiratory failure, patients [1, 3]: 0 (0) n (%) | TEAE: Sepsis, patients [1, 3]: 5 (10.9) n (%) | TEAE: Septic shock, patients [1, 3]: 6 (13.0) n (%) | TEAE: Vomiting, patients [1, 3]: 7 (15.2) n (%) | ≥ 1 TEAE [1, 3]: 41 (89.1) n (%) | ≥ 1 TEAE leading to study/drug discontinuation [1, 3]: 8 (17.4) n (%) | ≥ 1 serious TEAE [1, 3]: 28 (60.9) n (%) | ≥ 1 study drug-related TEAE [1, 3]: 4 (8.7) n (%) | ≥ 1 study drug-related TEAE leading to study/drug discontinuation [1, 3]: 0 (0) n (%) | ≥ 1 study drug-related serious TEAE [1, 3]: 1 (2.2) n (%) | TEAE: Abdominal abscess, event severity (n): mild/moderate/severe [1, 4]: 0/1/0 | TEAE: Abdominal pain, event severity (n): mild/moderate/severe [1, 4]: 1/2/1 | TEAE: Acidosis, event severity (n): mild/moderate/severe [1, 4]: 1/1/0 | TEAE: Acute kidney injury, event severity (n): mild/moderate/severe [1, 4]: 1/1/0 | TEAE: Anaemia, event severity (n): mild/moderate/severe [1, 4]: 2/4/1 | TEAE: Atrial fibrillation, event severity (n): mild/moderate/severe [1, 4]: 1/2/0 | TEAE: Bradycardia, event severity (n): mild/moderate/severe [1, 4]: 0/1/0 | TEAE: Constipation, event severity (n): mild/moderate/severe [1, 4]: 2/0/0 | TEAE: Decubitus ulcer, event severity (n): mild/moderate/severe [1, 4]: 2/1/0 | TEAE: Deep vein thrombosis, event severity (n): mild/moderate/severe [1, 4]: 1/0/0 | TEAE: Diarrhoea, event severity (n): mild/moderate/severe [1, 4]: 6/1/0 | TEAE: Dyspnoea, event severity (n): mild/moderate/severe [1, 4]: 0/0/0 | TEAE: Fluid overload, event severity (n): mild/moderate/severe [1, 4]: 0/3/1 | TEAE: Hyperkalaemia, event severity (n): mild/moderate/severe [1, 4]: 2/0/0 | TEAE: Hypertension, event severity (n): mild/moderate/severe [1, 4]: 2/1/0 | TEAE: Hypokalaemia, event severity (n): mild/moderate/severe [1, 4]: 3/1/0 | TEAE: Hypotension, event severity (n): mild/moderate/severe [1, 4]: 2/1/0 | TEAE: Insomnia, event severity (n): mild/moderate/severe [1, 4]: 3/1/0 | TEAE: Multiple organ dysfunction syndrome, event severity (n): mild/moderate/severe [1, 4]: 0/0/3 | TEAE: Nausea, event severity (n): mild/moderate/severe [1, 4]: 0/4/0 | TEAE: Peripheral oedema, event severity (n): mild/moderate/severe [1, 4]: 3/0/0 | TEAE: Pleural effusion, event severity (n): mild/moderate/severe [1, 4]: 0/0/0 | TEAE: Pneumonia, event severity (n): mild/moderate/severe [1, 4]: 0/0/3 | TEAE: Pneumothorax, event severity (n): mild/moderate/severe [1, 4]: 0/0/0 | TEAE: Pyrexia, event severity (n): mild/moderate/severe [1, 4]: 1/1/0 | TEAE: Respiratory failure, event severity (n): mild/moderate/severe [1, 4]: 0/0/0 | TEAE: Sepsis, event severity (n): mild/moderate/severe [1, 4]: 3/2/1 | TEAE: Septic shock, event severity (n): mild/moderate/severe [1, 4]: 0/1/5 | TEAE: Vomiting, event severity (n): mild/moderate/severe [1, 4]: 4/4/0 | Study drug-related serious TEAEs, events ([1]; each event n = 1): infusion-related reaction | half-life [2]: 120 to 140 h
